Measurements reported in ChEMBL document CHEMBL1140307, “Design and synthesis of alpha-aryloxyphenylacetic acid derivatives: a novel class of PPARalpha/gamma dual agonists with potent antihyperglycemic and lipid modulating activity” (J Med Chem, 2005).

Key:
[1] = molecular target: T1, Peroxisome proliferator-activated receptor alpha (Homo sapiens, UniProt Q07869); experiment: In vitro binding affinity for human PPAR alpha
T1 sequence (Q07869 whole entry): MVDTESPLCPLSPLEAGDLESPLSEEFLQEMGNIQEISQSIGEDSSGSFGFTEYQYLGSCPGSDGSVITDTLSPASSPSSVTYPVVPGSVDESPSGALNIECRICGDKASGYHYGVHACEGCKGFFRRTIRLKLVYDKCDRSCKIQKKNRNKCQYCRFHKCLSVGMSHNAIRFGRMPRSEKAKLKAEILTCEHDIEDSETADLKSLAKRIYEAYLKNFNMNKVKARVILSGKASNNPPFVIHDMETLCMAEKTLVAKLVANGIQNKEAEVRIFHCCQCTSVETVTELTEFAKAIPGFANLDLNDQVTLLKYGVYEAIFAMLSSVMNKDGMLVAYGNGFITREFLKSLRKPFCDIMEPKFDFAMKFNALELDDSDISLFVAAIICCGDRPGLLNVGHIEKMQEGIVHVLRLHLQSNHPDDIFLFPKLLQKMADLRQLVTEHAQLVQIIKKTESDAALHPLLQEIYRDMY

[2] = molecular target: T2, Peroxisome proliferator-activated receptor gamma (Homo sapiens, UniProt P37231); experiment: In vitro binding affinity for human PPAR gamma
T2 sequence (P37231 whole entry): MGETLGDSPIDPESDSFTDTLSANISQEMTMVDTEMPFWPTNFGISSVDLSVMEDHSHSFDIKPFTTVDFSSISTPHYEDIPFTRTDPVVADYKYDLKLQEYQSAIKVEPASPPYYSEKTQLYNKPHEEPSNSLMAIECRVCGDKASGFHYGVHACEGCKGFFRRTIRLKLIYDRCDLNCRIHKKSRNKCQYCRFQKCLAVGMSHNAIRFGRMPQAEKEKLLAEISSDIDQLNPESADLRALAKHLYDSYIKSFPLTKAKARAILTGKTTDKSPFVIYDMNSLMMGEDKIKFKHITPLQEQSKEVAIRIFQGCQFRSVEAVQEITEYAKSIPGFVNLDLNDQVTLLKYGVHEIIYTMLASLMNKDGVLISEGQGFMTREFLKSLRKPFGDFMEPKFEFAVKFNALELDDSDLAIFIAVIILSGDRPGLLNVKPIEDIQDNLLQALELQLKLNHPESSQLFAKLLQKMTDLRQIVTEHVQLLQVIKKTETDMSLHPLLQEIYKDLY

Canis familiaris [3] = experiment: Percentage change in the serum cholesterol upon administration of compound (20 mpk) in dogs; assay type: functional, Canis lupus familiaris
Method in brief: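 Male Beagle dogs were housed individually on a cholesterol-free chow diet, five per group. Baseline serum cholesterol was taken from weekly jugular bleeds before the study. Compound suspended in 0.5% methylcellulose was gavaged daily for 2 weeks. Serum cholesterol was measured during and after dosing and reported as mean percent change (n = 5).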

Cricetinae gen. sp. [4] = experiment: Percentage change in the serum cholesterol upon administration of compound (100 mpk) in hamster; assay type: functional
Method in brief: (§1)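 Male Golden Syrian hamsters were fed normal rodent chow and dosed orally once daily with compound. Serum total cholesterol and triglyceride were measured and expressed as percent change versus vehicle controls.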

Cricetinae gen. sp. [5] = experiment: Percentage change in the serum triglyceride upon administration of compound (100 mpk) in hamster; assay type: functional; method in brief: as §1
Cricetinae gen. sp. [6] = experiment: Effect (100 mpk) on serum cholesterol in hamster; assay type: functional
Method in brief: (§2)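 Male Golden Syrian hamsters on normal rodent chow, dosed orally with test compound (9 days per table legend). Serum total cholesterol and triglyceride were measured in mg/dL. Values are group means, expressed as % change versus the vehicle-treated control group.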

Mesocricetus auratus [7] = species: Mesocricetus auratus; experiment: Effect (100 mpk) on serum triglyceride in Golden Syrian hamster
Canis familiaris [8] = experiment: Percentage change in the serum cholesterol upon administration of compound (100 mpk) in dogs
[9] = Area under concentration time curve of compound when administered perorally at a dose of 2 mg/kg to dogs; assay type: ADME, organism-based, Canis lupus familiaris; set-up: dose 2 mg/kg, route oral; conditions: dog, in vivo, po
Method in brief: (§3)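 Male Sprague-Dawley rats (n = 3) and male adult Beagle dogs (n = 4) were fasted overnight. They received either a 2 mg/kg oral gavage dose or a 0.5 mg/kg IV bolus. Blood was drawn into heparin tubes from a femoral arterial cannula (rat) or the jugular vein (dog) at set time points. Plasma was acidified with 0.5 M formate pH 3.0, stored at -70 °C and quantified by LC-MS/MS.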

[10] = Area under concentration time curve of compound when administered perorally at a dose of 2 mg/kg to rats; assay type: ADME, organism-based; set-up: dose 2 mg/kg, route oral; conditions: rat, in vivo, po; method in brief: as §3
Rattus norvegicus [11] = experiment: Effect (150 mg/kg) on PPAR gamma- mediated effects measured as change in heart weight in rats; assay type: functional
Method in brief: (§4)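 Male Sprague-Dawley rats (about 200 g, n = 6) were fed rodent chow and gavaged once daily for 2 weeks with compound in 0.5% methylcellulose. Body weight was recorded on days 1, 4, 6, 8, 11 and 14. Rats were euthanized with CO2 24 h after the last dose, and BAT, heart and liver were weighed. Blood was taken by heart puncture for hematocrit. Results are mean ± SD versus vehicle.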

Rattus norvegicus [12] = experiment: Effect (150 mg/kg) on PPAR gamma- mediated effects measured as change in hematocrit weight in rats; assay type: functional; method in brief: as §4
[13] = molecular target: T1, Peroxisome proliferator-activated receptor alpha; experiment: Agonist response against human PPAR alpha in transactivation assay
[14] = molecular target: T2, Peroxisome proliferator-activated receptor gamma; experiment: Agonist response against human PPAR gamma in transactivation assay; assay type: functional
Rattus norvegicus [15] = experiment: Effect (150 mg/kg) on PPAR gamma- mediated effects measured as change in brown adipose tissue weight in rats; assay type: functional; method in brief: as §4
Cricetinae gen. sp. [16] = experiment: Percentage change in the serum cholesterol upon administration of compound (10 mpk) in hamster; assay type: functional; method in brief: as §1
Cricetinae gen. sp. [17] = experiment: Percentage change in the serum triglyceride upon administration of compound (10 mpk) in hamster; assay type: functional; method in brief: as §1
Rattus norvegicus [18] = experiment: Effect (150 mg/kg) on PPAR gamma- mediated effects measured as change in liver weight in rats; assay type: functional; method in brief: as §4
Cricetinae gen. sp. [19] = experiment: Effect (10 mpk) on serum cholesterol in hamster; assay type: functional; method in brief: as §2
[20] = Half life when administered intravenously at a dose of 0.5 mg/kg to dogs; assay type: ADME, organism-based, Canis lupus familiaris; set-up: dose 0.5 mg/kg, route intravenous; conditions: dog, in vivo, iv; method in brief: as §3
[21] = Half life when administered intravenously at a dose of 0.5 mg/kg to rats; assay type: ADME, organism-based; set-up: dose 0.5 mg/kg, route intravenous; conditions: rat, in vivo, iv; method in brief: as §3
[22] = Oral bioavailability in dog; assay type: ADME, organism-based, Canis lupus familiaris; conditions: in vivo; method in brief: as §3
[23] = Oral bioavailability in rat; assay type: ADME, organism-based; conditions: in vivo; method in brief: as §3
Rattus norvegicus [24] = experiment: Effect (150 mg/kg) on PPAR gamma- mediated effects measured as change in body weight in rats; assay type: functional; method in brief: as §4
Mesocricetus auratus [25] = species: Mesocricetus auratus; experiment: Effect (10 mpk) on serum triglyceride in hamster
Canis familiaris [26] = experiment: Percentage change in the serum cholesterol upon administration of compound (10 mpk) in dogs

SMILES	IC50 [1] [nM]	IC50 [2] [nM]	EC50 [13] [nM]	EC50 [14] [nM]	also measured
CCCc1cc(C(=O)CC)cc(CCC)c1CC(C(=O)O)c1ccc(C(C)C)cc1 (stereo unspecified)	> 15000	> 50000	–	–	–
CC(C)OC(=O)C(C)(C)Oc1ccc(C(=O)c2ccc(Cl)cc2)cc1 [FENOFIBRATE]	–	–	–	–	Change (Canis familiaris [3]): -4.7%; Change (Cricetinae gen. sp. [4]): -29%; Change (Cricetinae gen. sp. [5]): -26%; Cholesterol level (Cricetinae gen. sp. [6]): 91 mg/dL; Triglyceride level (Mesocricetus auratus [7]): 244 mg/dL; Change (Canis familiaris [8]): -23.5%
CCCc1cc(C(=O)c2ccccc2)cc(CCC)c1OC(C(=O)O)c1ccccc1 (stereo unspecified)	800	4680	–	–	–
CCCc1cc(C(=O)CC)cc(CCC)c1O[C@@H](C(=O)O)c1ccc(C(C)C)cc1	3900	2980	–	–	–
CCCc1cc2c(=O)n(C)oc2c(CCC)c1O[C@H](C(=O)O)c1ccc(C(C)C)cc1	74	–	670	390	AUC [9]: 26.9 µM·h; AUC [10]: 67.5 µM·h; Heart weight (Rattus norvegicus [11]): 1.14 g; Hematocrit (Rattus norvegicus [12]): 45.7%; BAT (Rattus norvegicus [15]): 0.24 g; Change (Cricetinae gen. sp. [16]): -17%; Change (Cricetinae gen. sp. [17]): -9%; Liver weight (Rattus norvegicus [18]): 20.3 g; Cholesterol level (Cricetinae gen. sp. [19]): 106 mg/dL; half-life [20]: 1.6 h; half-life [21]: 7.2 h; bioavailability [22]: 73%; bioavailability [23]: 73%; Body weight (Rattus norvegicus [24]): 278 g; Triglyceride level (Mesocricetus auratus [25]): 303 mg/dL; Change (Canis familiaris [26]): -17.3%
CCCc1c(O[C@H](C(=O)O)c2ccc(C(C)C)cc2)c(Cl)cc2c1oc(=O)n2CC	1410	520	–	360	–
CCCc1cc2c(oc(=O)n2CC(F)(F)F)c(CCC)c1O[C@H](C(=O)O)c1ccc(C(C)C)cc1	100	110	310	140	–
CCCc1cc2c(oc(=O)n2C)c(CCC)c1O[C@H](C(=O)O)c1ccc(C(C)C)cc1	393	85	–	640	–
CCCc1cc(C(=O)CC)cc(CCC)c1NC(C(=O)O)c1ccc(C(C)C)cc1 (stereo unspecified)	> 50000	> 50000	–	–	–
CCCc1cc2c(oc(=O)n2CC2CC2)c(CCC)c1O[C@H](C(=O)O)c1ccc(C(C)C)cc1	130	120	–	330	–
CN(CCOc1ccc(CC2SC(=O)NC2=O)cc1)c1ccccn1 (stereo unspecified) [ROSIGLITAZONE]	–	–	–	–	Heart weight (Rattus norvegicus [11]): 1.46 g; Hematocrit (Rattus norvegicus [12]): 41.3%; BAT (Rattus norvegicus [15]): 1.03 g; Liver weight (Rattus norvegicus [18]): 16.6 g; Body weight (Rattus norvegicus [24]): 322 g
CCCc1cc(C(=O)CC)cc(CCC)c1OC(C(=O)O)c1ccccc1 (stereo unspecified)	51	2760	100	–	–
CCCc1cc(C(=O)C(C)C)cc(CCC)c1OC(C(=O)O)c1ccccc1 (stereo unspecified)	160	3160	250	–	–
CCCc1cc(C(=O)CC)cc(CCC)c1O[C@H](C(=O)O)c1ccc(CC)cc1	64	210	76	480	–
CCCc1cc(C(=O)C(C)(C)C)cc(CCC)c1OC(C(=O)O)c1ccccc1 (stereo unspecified)	130	2700	160	–	–
CCC(=O)c1ccc(OC(C(=O)O)c2ccccc2)cc1 (stereo unspecified)	> 50000	> 50000	–	–	–
